According to ChEMBL document CHEMBL1152770, “Inhibitors of hepatitis C virus polymerase: synthesis and biological characterization of unsymmetrical dialkyl-hydroxynaphthalenoyl-benzothiadiazines” (J Med Chem, 2009):

Key:
Nucleic Acid [1] = experiment: Ratio of drug level in rat liver after 12 hrs to EC50 for HCV isolate Con1 in presence of 40% human serum; format: tissue-based
Nucleic Acid [2] = experiment: Ratio of drug level in rat liver after 6 hrs to EC50 for HCV isolate Con1 in presence of 40% human serum; format: tissue-based
[3] = Elimination half life in dog at 2.5 mg/kg, iv; format: ADME, organism-based, Canis lupus familiaris; design: dose 2.5 mg/kg, route intravenous; conditions: in vivo, read-out: beta t1/2 (converted)
Procedure, shortened: (§1)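 Vehicle DMSO:PEG400 (10:90, v/v). Dosing at 5 mg/kg in rat and monkey; dog 5 mg/kg or 2.5 mg/kg. Protein precipitation with acetonitrile, then LC-MS/MS in negative-ion MRM (m/z 516.2→437.0) against spiked standards with internal standard.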

[4] = Aqueous solubility in 50 mM citrate buffer at pH 4; format: physicochemical
Procedure, shortened: (§2)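 Equilibrium solubility in PEG 400, in 50 mM citrate buffer pH 4 or in 50 mM phosphate buffer pH 7.4. Buffers brought to ionic strength 0.155 M with NaCl. Vials rotated at 25 °C for 4 days, final pH measured, then supernatant assayed by reverse-phase HPLC at 262 nm against a linear standard curve.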

[5] = Inhibition of HCV isolate BK NS5B polymerase after 3 hrs by scintillation counting
[6] = Metabolic stability in dog liver microsomes assessed as intrinsic clearance; format: ADME, Canis lupus familiaris, Microsome
[7] = Solubility in polyethylene glycol 400 at 25 deg C; format: physicochemical; procedure, shortened: as §2
Hepatitis C virus [8] = experiment: Antiviral activity against HCV isolate Con1 in human Huh7 cells assessed as reduction in viral RNA after 4 days by RT-PCR; conditions: isolate Con1, Huh-7, 96 h
[9] = Volume of distribution at steady state in dog at 2.5 mg/kg, iv; format: ADME, organism-based, Canis lupus familiaris; design: dose 2.5 mg/kg, route intravenous; conditions: in vivo, read-out: Vdss
Procedure, shortened: (§3)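 Single intravenous dose. Heparinized plasma sampled at 0.1, 0.25, 0.5, 1, 2, 4, 6, 9, 12 and 24 h, plus 3 and 15 h in dog. Drug was isolated by acetonitrile protein precipitation and quantified by LC-MS in negative-ion MRM mode (m/z 516.2→437.0) against an internal standard. Concentrations came from unweighted linear regression of spiked standards.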

[10] = n-Octanol-phosphate buffer distribution coefficient, log D at pH 7.4; format: physicochemical
Procedure, shortened: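 Compound was dissolved in n-octanol and mixed with 50 mM phosphate buffer, isotonic with NaCl, pH 7.4. The mixture was tumbled at 25 °C, 25 rpm, for 2-3 days, then centrifuged to split the phases. Each phase was assayed by reverse-phase HPLC (UV 262 nm) against a linear standard curve. D is the octanol/buffer concentration ratio.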

[11] = Inhibition of HCV isolate H77 NS5B polymerase after 3 hrs by scintillation counting
[12] = Oral bioavailability in dog at 2.5 mg/kg; format: ADME, organism-based, Canis lupus familiaris; conditions: in vivo; procedure, shortened: as §1
[13] = Elimination half life in monkey at 5 mg/kg, po; format: ADME, organism-based, Macaca mulatta; design: dose 5 mg/kg, route oral; conditions: rhesus monkey, in vivo, read-out: beta t1/2 (converted); procedure, shortened: as §1
[14] = Terminal phase volume of distribution in dog at 2.5 mg/kg, iv; format: ADME, organism-based, Canis lupus familiaris; design: dose 2.5 mg/kg, route intravenous; conditions: in vivo, read-out: Vbeta; procedure, shortened: as §1
[15] = AUC in dog at 2.5 mg/kg, po; format: ADME, organism-based, Canis lupus familiaris; design: dose 2.5 mg/kg, route oral; conditions: plasma; procedure, shortened: as §1
[16] = Tmax in monkey at 5 mg/kg, po; format: ADME, organism-based, Macaca mulatta; design: dose 5 mg/kg, route oral; conditions: rhesus monkey, in vivo
Procedure, shortened: (§4)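 Single oral gavage-type dose in DMSO:PEG400 (10:90, v/v). Heparinized plasma collected at 0.25, 0.5, 1, 2, 4, 6, 9, 12 and 24 h, with extra 3 and 15 h points in dog. Acetonitrile protein precipitation was followed by LC-MS in negative-ion MRM mode with an internal standard. Tmax was read from the plasma profile.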

[17] = AUC in monkey at 5 mg/kg, iv; format: ADME, organism-based, Macaca mulatta; design: dose 5 mg/kg, route intravenous; conditions: rhesus monkey, plasma; procedure, shortened: as §1
[18] = Volume of distribution at steady state in monkey at 5 mg/kg, iv; format: ADME, organism-based, Macaca mulatta; design: dose 5 mg/kg, route intravenous; conditions: rhesus monkey, in vivo, read-out: Vdss; procedure, shortened: as §3
Hepatocyte [19] = experiment: Metabolic stability in rat hepatocytes assessed as intrinsic clearance; format: ADME, cell-based, Liver
[20] = Cytotoxicity against human HuH7 cells by MTT assay; format: cell-based, Huh-7; conditions: read-out: TD50 (the source's name)
Procedure, shortened: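 Cytotoxicity in Huh-7 replicon cultures measured by MTT colorimetric assay after the four-day incubation.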

[21] = Cmax in rat at 5 mg/kg, po; format: ADME, organism-based; design: dose 5 mg/kg, route oral; conditions: in vivo; procedure, shortened: as §1
[22] = AUC in rat at 5 mg/kg, po; format: ADME, organism-based; design: dose 5 mg/kg, route oral; conditions: plasma; procedure, shortened: as §1
[23] = Terminal phase volume of distribution in rat at 5 mg/kg, iv; format: ADME, organism-based; design: dose 5 mg/kg, route intravenous; conditions: in vivo, read-out: Vbeta; procedure, shortened: as §3
[24] = Cmax in monkey at 5 mg/kg, po; format: ADME, organism-based, Macaca mulatta; design: dose 5 mg/kg, route oral; conditions: rhesus monkey, in vivo; procedure, shortened: as §1
[25] = AUC in rat at 5 mg/kg, iv; format: ADME, organism-based; design: dose 5 mg/kg, route intravenous; conditions: plasma; procedure, shortened: as §1
[26] = Elimination half life in monkey at 5 mg/kg, iv; format: ADME, organism-based, Macaca mulatta; design: dose 5 mg/kg, route intravenous; conditions: rhesus monkey, in vivo, read-out: beta t1/2 (converted); procedure, shortened: as §1
[27] = Metabolic stability in human liver microsomes assessed as intrinsic clearance; format: ADME, Microsome
[28] = Drug level in rat liver at 5 mg/kg, po after 12 hrs; format: ADME, organism-based; design: dose 5 mg/kg, route oral; conditions: read-out: Drug uptake
Procedure, shortened: (§5)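 Rats dosed orally at 5 mg/kg, four groups, sacrificed at 6 and 12 h. Plasma and liver homogenate extracted by acetonitrile protein precipitation with internal standard and quantified by LC-MS (negative-ion MRM). Liver/plasma ratio taken from the two concentrations.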

[29] = AUC in monkey at 5 mg/kg, po; format: ADME, organism-based, Macaca mulatta; design: dose 5 mg/kg, route oral; conditions: rhesus monkey, plasma; procedure, shortened: as §1
[30] = Cmax in dog at 2.5 mg/kg, po; format: ADME, organism-based, Canis lupus familiaris; design: dose 2.5 mg/kg, route oral; conditions: in vivo; procedure, shortened: as §1
[31] = Oral bioavailability in monkey at 5 mg/kg; format: ADME, organism-based, Macaca mulatta; conditions: rhesus monkey, in vivo; procedure, shortened: as §1
[32] = Tmax in rat at 5 mg/kg, po; format: ADME, organism-based; design: dose 5 mg/kg, route oral; conditions: in vivo; procedure, shortened: as §4
[33] = Drug level in rat liver at 5 mg/kg, po after 6 hrs; format: ADME, organism-based; design: dose 5 mg/kg, route oral; conditions: read-out: Drug uptake; procedure, shortened: as §5
Hepatitis C virus [34] = experiment: Ratio of EC50 for HCV isolate Con1 in presence of 40% human serum to EC50 for HCV isolate Con1; format: functional, Hepacivirus hominis
Procedure, shortened: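 Genotype 1b-con1 subgenomic replicon in Huh-7 cells. Four-day incubation with inhibitor in medium with 5% FBS, with or without 40% human serum. EC50 from the fall in HCV RNA copy number by real-time PCR. Ratio is EC50 with serum over EC50 without.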

[35] = Metabolic stability in monkey hepatocytes assessed as intrinsic clearance; format: ADME, cell-based, Macaca mulatta, Liver, Hepatocyte; conditions: rhesus monkey
[36] = Elimination half life in rat at 5 mg/kg, iv; format: ADME, organism-based; design: dose 5 mg/kg, route intravenous; conditions: in vivo, read-out: beta t1/2 (converted); procedure, shortened: as §1
[37] = Plasma clearance in monkey at 5 mg/kg, iv; format: ADME, organism-based, Macaca mulatta; design: dose 5 mg/kg, route intravenous; conditions: rhesus monkey; procedure, shortened: as §1
[38] = Volume of distribution at steady state in rat at 5 mg/kg, iv; format: ADME, organism-based; design: dose 5 mg/kg, route intravenous; conditions: in vivo, read-out: Vdss; procedure, shortened: as §3
[39] = Terminal phase volume of distribution in monkey at 5 mg/kg, iv; format: ADME, organism-based, Macaca mulatta; design: dose 5 mg/kg, route intravenous; conditions: rhesus monkey, in vivo, read-out: Vbeta; procedure, shortened: as §3
[40] = Elimination half life in dog at 2.5 mg/kg, po; format: ADME, organism-based, Canis lupus familiaris; design: dose 2.5 mg/kg, route oral; conditions: in vivo, read-out: beta t1/2 (converted); procedure, shortened: as §1
[41] = Plasma clearance in dog at 2.5 mg/kg, iv; format: ADME, organism-based, Canis lupus familiaris; design: dose 2.5 mg/kg, route intravenous; procedure, shortened: as §1
Hepatocyte [42] = experiment: Metabolic stability in human hepatocytes assessed as intrinsic clearance; format: ADME, cell-based, Liver
[43] = Aqueous solubility in 50 mM phosphate buffer at pH 7.4; format: physicochemical; procedure, shortened: as §2
[44] = Plasma clearance in rat at 5 mg/kg, iv; format: ADME, organism-based; design: dose 5 mg/kg, route intravenous; procedure, shortened: as §1
[45] = AUC in dog at 2.5 mg/kg, iv; format: ADME, organism-based, Canis lupus familiaris; design: dose 2.5 mg/kg, route intravenous; conditions: plasma; procedure, shortened: as §1
[46] = Metabolic stability in rat liver microsomes assessed as intrinsic clearance; format: ADME, Microsome
[47] = Oral bioavailability in rat at 5 mg/kg; format: ADME, organism-based; conditions: in vivo; procedure, shortened: as §1
[48] = Tmax in dog at 2.5 mg/kg, po; format: ADME, organism-based, Canis lupus familiaris; design: dose 2.5 mg/kg, route oral; conditions: in vivo; procedure, shortened: as §4
[49] = Metabolic stability in monkey liver microsomes assessed as intrinsic clearance; format: ADME, Macaca mulatta, Microsome; conditions: rhesus monkey
Hepatitis C virus [50] = experiment: Antiviral activity against HCV isolate Con1 assessed as reduction in viral RNA after 4 days by RT-PCR in presence of 40% human serum; conditions: isolate Con1, 96 h
Hepatitis C virus [51] = experiment: Antiviral activity against HCV 1a containing chimeric genotype 1a-H77/1b-con1 subgenom in human Huh7 cells assessed as reduction in viral RNA after 4 days by RT-PCR; conditions: subtype 1a, Huh-7, 96 h
[52] = Metabolic stability in dog hepatocytes assessed as intrinsic clearance; format: ADME, cell-based, Canis lupus familiaris, Liver, Hepatocyte

## CC(C)(C)CC[C@@]1(C)C(=O)C(C2=NS(=O)(=O)c3cc(NS(C)(=O)=O)ccc3N2)=C(O)c2ccccc21
Nucleic Acid [1]
  Ratio: 270
Nucleic Acid [2]
  Ratio: 1400

## CC(C)(C)CC[C@@]1(C)C(=O)C(C2=NS(=O)(=O)c3cc(NS(C)(=O)=O)ccc3N2)=C([O-])c2ccccc21.[Na+]
[3]
  half-life: 12.3 h
[4]
  solubility: < 0.2 µg/mL
[5]
  IC50: 0.6 nM
[6]
  microsomal CLint: 2.4 µL/min/mg
[7]
  solubility: 150000 µg/mL
Hepatitis C virus [8]
  EC50: 2 nM
[9]
  Vd: 0.38 L/kg
[10]
  logD: 2.26
[11]
  IC50: 0.7 nM
[12]
  bioavailability: 100%
[13]
  half-life: 2 h
[14]
  Vd: 0.46 L/kg
[15]
  AUC: 121000 ng·h/mL
[16]
  Tmax: 2.7 h
[17]
  AUC: 10200 ng·h/mL
[18]
  Vd: 0.77 L/kg
Hepatocyte [19]
  CL: 1.6 µL/min/mg
[20]
  CC50: 21700 nM
[21]
  Cmax: 890 ng/mL
[22]
  AUC: 11500 ng·h/mL
[23]
  Vd: 2.39 L/kg
[24]
  Cmax: 480 ng/mL
[25]
  AUC: 14900 ng·h/mL
[26]
  half-life: 2.1 h
[27]
  microsomal CLint: 23.6 µL/min/mg
[28]
  concentration at 12 h: 4190 ng/g
[29]
  AUC: 1900 ng·h/mL
[30]
  Cmax: 5700 ng/mL
[31]
  bioavailability: 19%
[32]
  Tmax: 9 h
[33]
  concentration at 6 h: 21800 ng/g
Hepatitis C virus [34]
  Ratio EC50: 17
[35]
  CL: 3.5 µL/min/mg
[36]
  half-life: 4.5 h
[37]
  clearance: 9.33 mL/min/kg
[38]
  Vd: 2.22 L/kg
[39]
  Vd: 1.77 L/kg
[40]
  half-life: 14.8 h
[41]
  clearance: 0.333 mL/min/kg
Hepatocyte [42]
  CL: 2.7 µL/min/mg
[43]
  solubility: 110 µg/mL
[44]
  clearance: 5.67 mL/min/kg
[45]
  AUC: 116000 ng·h/mL
[46]
  microsomal CLint: 8.7 µL/min/mg
[47]
  bioavailability: 77.3%
[48]
  Tmax: 2.2 h
[49]
  microsomal CLint: 14.4 µL/min/mg
Hepatitis C virus [50]
  EC50: 28 nM
Hepatitis C virus [51]
  EC50: 4 nM
[52]
  CL: 0.5 µL/min/mg
